Data set [1] is described as follows: Antiproliferative activity against human WI-26 AV4 cells assessed as reduction in cell viability measured after 72 hrs by MTT assay. The note with it: WI26VA4, 72 h.
Data set [2] deals with A-431. Description: Antiproliferative activity against human A-431 cells assessed as cell survival rate at 300 uM measured after 24 hrs under CoCl2-induced hypoxic condition by MTT assay relative to control. The note with it: read-out: Survival. The format is functional. An outline of the steps: (§1)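 MTT end-point assay. MTT (5 mg/mL in PBS) added for 4 h, formazan dissolved in DMSO, absorbance read at 560 nm. Viability given as % of untreated control (100%); mean ± SEM of three experiments.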
For orientation: Tetrazolium assays rely on reduction of a dye to a coloured formazan, in cell work by metabolically active cells.

For data set [3], the system named is A-431. Put plainly: Antiproliferative activity against human A-431 cells assessed as reduction in cell viability measured after 72 hrs by MTT assay. The following applies: A-431, 72 h.
The subject of data set [4] is A-431. Put plainly: Antiproliferative activity against human A-431 cells assessed as reduction in cell viability measured after 24 hrs by MTT assay. The note with it: A-431, 24 h.
Data set [5] can be described thus: Antiproliferative activity against human WI-26 AV4 cells assessed as reduction in cell viability measured after 24 hrs by MTT assay. The note with it: WI-26 AV4, 24 h.
In the next data set the test system is RT-4. Description: Antiproliferative activity against human RT-4 cells assessed as cell survival rate at 300 uM measured after 24 hrs under CoCl2-induced hypoxic condition by MTT assay relative to control. It is filed as functional. The following applies: read-out: Survival. The method in brief:
as §1

Data set [6] has as its system U-87 MG. Description: Antiproliferative activity against human U-87 MG cells assessed as cell growth inhibition at 30 to 100 uM measured after 24 hrs under CoCl2-induced hypoxic condition by MTT assay. The format is functional, cell-based. The note with it: U-87MG ATCC, dose 30-100 µM.
A further data set addresses Carbonic anhydrase 9 (Homo sapiens, UniProt Q16790). Put plainly: Inhibition of human carbonic anhydrase 9 assessed as inhibition constant incubated for 15 mins prior to testing by phenol red based stopped-flow CO2 hydration assay.
For data set [7], the system named is hTERT-BJ. Put plainly: Cytotoxicity against human TERT-Bj-5ta cells assessed as reduction in cell viability at measured after 24 hrs under CoCl2- induced hypoxic condition by MTT assay. The format is cell-based.
The subject of data set [8] is A-431. Put plainly: Antiproliferative activity against human A-431 cells assessed as reduction in cell viability measured after 48 hrs by MTT assay. The note with it: A-431, 48 h.
Data set [9] in a line: Antiproliferative activity against human WI-26 AV4 cells assessed as reduction in cell viability measured after 48 hrs by MTT assay. The note with it: WI-26 AV4, 48 h.
Data set [10] concerns U-87 MG. Description: Antiproliferative activity against human U-87 MG cells assessed as cell survival rate at 300 uM measured after 24 hrs under CoCl2-induced hypoxic condition by MTT assay relative to control. It is filed as functional, U-87MG ATCC. The note with it: read-out: Survival. The method in brief:
as §1

Data set [11] relates to hTERT-BJ. Put plainly: Cytotoxicity against human TERT-Bj-5ta cells assessed as reduction in cell viability at 300 uM measured after 24 hrs under CoCl2- induced hypoxic condition by MTT assay relative to control. The format is cell-based.

The source made the active and inactive calls. No cut-off for these calls is given here.

As for `NS(=O)(=O)c1cc2cc(Cl)ccc2oc1=O`, the half-maximal inhibitory concentration (IC50) (commonly the concentration at which inhibition is half-maximal) in data set [1] stood at 5.87 µM; in the data set with A-431 [3] it was 57.8 µM; in the data set with A-431 [4], 51.9 µM; in [5], 89.2 µM; with A-431 [8], 29.1 µM; in data set [9] it was 45.1 µM. Moreover, the viability at 300 µM turned out to be 36.5% in the data set with A-431 [2] and 19.7% in the data set with RT-4. The “growth inhibition (GI)” value in the data set on U-87 MG [6] was “inactive”. Besides, the Ki – broadly, a measure of affinity in units of concentration, obtained from inhibition or displacement – at Carbonic anhydrase 9 turned out to be 0.177 µM. Also, the Activity entry in the data set with hTERT-BJ [7] is listed as “Non-Toxic”.

On to `COc1cccc2cc(S(N)(=O)=O)c(=O)oc12`, for which the “growth inhibition (GI)” value in the data set on U-87 MG [6] is “inactive”. In addition, the Ki on Carbonic anhydrase 9 stood at 0.0879 µM.

For `NS(=O)(=O)c1cc2cccc(F)c2oc1=O`, in the data set on U-87 MG [10], the viability at 300 µM turned out to be 57.9%. Further, in the data set with U-87 MG [6], the “growth inhibition (GI)” value was “inactive”. In addition, the Ki on Carbonic anhydrase 9 is 0.0411 µM.

In the case of `Cc1ccc2oc(=O)c(S(N)(=O)=O)cc2c1`, the “growth inhibition (GI)” value in the data set with U-87 MG [6] is “inactive”. For the same molecule, the Ki on Carbonic anhydrase 9 is 0.0474 µM.

Consider `COc1ccc2oc(=O)c(S(N)(=O)=O)cc2c1`, for which, in the data set with U-87 MG [6], the “growth inhibition (GI)” value was “inactive”. Moreover, on Carbonic anhydrase 9, the Ki was 0.0581 µM. For the same molecule, in the data set on hTERT-BJ [11], the Activity amounted to 70.97%.

On to `COc1cccc2oc(=O)c(S(N)(=O)=O)cc12`, for which the “growth inhibition (GI)” value in the data set with U-87 MG [6] was “inactive”. The Ki at Carbonic anhydrase 9 worked out at 2.98 µM.

Take `NS(=O)(=O)c1cc2cc(Br)ccc2oc1=O`: the IC50 in data set [1] was found to be 21.5 µM; in the data set with A-431 [3] it was 49.2 µM; in the data set with A-431 [4] it was 38.4 µM; in data set [5] it was 76.6 µM; in the data set with A-431 [8] it was 24.7 µM; in data set [9], 42.1 µM. The viability at 300 µM with A-431 [2] came to 39.3%; in the data set with RT-4 it was 19.7%. In the data set on U-87 MG [6], the “growth inhibition (GI)” value was “inactive”. The Ki on Carbonic anhydrase 9 amounted to 0.317 µM. For the same molecule, the Activity result in the data set with hTERT-BJ [7] is on record as “Non-Toxic”.

For `NS(=O)(=O)c1cc2cc([N+](=O)[O-])ccc2oc1=O`, in the data set on U-87 MG [6], the “growth inhibition (GI)” value was “inactive”. For the same molecule, on Carbonic anhydrase 9, the Ki is 0.148 µM.

Turning to `NS(=O)(=O)c1cc2cccc(O)c2oc1=O`, the viability at 300 µM was 67.7% in the data set on U-87 MG [10] and 19.7% with RT-4. For the same molecule, in the data set with U-87 MG [6], the “growth inhibition (GI)” value was “inactive”. Moreover, the Ki at Carbonic anhydrase 9 turned out to be 0.0987 µM. Besides, in the data set on hTERT-BJ [11], the Activity was found to be 54.76%.

(Values after ChEMBL document CHEMBL4825703, “Investigation of 3-sulfamoyl coumarins against cancer-related IX and XII isoforms of human carbonic anhydrase as well as cancer cells leads to the discovery of 2-oxo-2H-benzo[h]chromene-3-sulfonamide - A new caspase-activating proapoptotic agent” (Eur J Med Chem, 2021).)
